Results as given in ChEMBL document CHEMBL3861955, “Pepluane and Paraliane Diterpenoids from Euphorbia peplus with Potential Anti-inflammatory Activity” (J Nat Prod, 2016).
Residues, ends and D or L forms follow the SMILES beside them. *: point of attachment. Cbz = O=C(OCc1ccccc1)*

Assays:
[1] = Antiinflammatory activity in mouse RAW264.7 cells assessed as inhibition of LPS-induced nitric oxide production after 18 hrs by Griess assay; format: functional, cell-based; settings: RAW264.7, 18 h
In short: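 RAW264.7 cells seeded at 2 × 10^5 cells/well in RPMI-1640 and preincubated 24 h. Compounds added as serial dilutions from a top concentration of 100 μM, then LPS (1 μg/mL) stimulation for 18 h. Supernatant nitrite measured with Griess reagent after 5 min incubation, absorbance at 550 nm; proteasome inhibitor MG-132 used as positive control.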

[2] = species: Mus musculus; experiment: Cytotoxicity against mouse RAW264.7 cells assessed as decrease in cell viability by MTT assay; format: toxicity, cell-based
In short: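 Viability measured by MTT, run alongside the LPS/NO assay in the same RAW264.7 cultures: 2 × 10^5 cells/well in RPMI-1640, 24 h preincubation, compound serial dilutions up to 100 μM, then LPS (1 μg/mL) for 18 h. Absorbance read at 595 nm.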

## CC(=O)O[C@@H]1[C@H]2[C@@H](OC(=O)c3ccccc3)[C@@H](C)C[C@]2(O)[C@H](OC(C)=O)[C@@]2(C)[C@@H]3CC(C)(C)C(=O)[C@]3(OC(C)=O)C[C@@]12C
[1]
  IC50: 29.9 µM
[2]
  Activity: Non-Toxic

## CC(=O)O[C@@H]1[C@H]2[C@@H](OC(=O)c3ccccc3)[C@@H](C)C[C@]2(O)[C@H](OC(C)=O)[C@@]2(C)[C@@H]3C[C@@](C)(O)C[C@H](O)[C@]3(OC(C)=O)C[C@@]12C
[1]
  IC50: > 50 µM
[2]
  Activity: Non-Toxic

## CC(=O)O[C@@H]1[C@H]2[C@@H](OC(=O)c3ccccc3)[C@@H](C)C[C@]2(O)[C@H](OC(C)=O)[C@@]2(C)[C@@H]3CC(C)(C)C(=O)[C@@H]3C[C@@]12C
[1]
  IC50: 33.7 µM
[2]
  Activity: Non-Toxic

## CC(=O)O[C@H]1C[C@](C)(O)C[C@@H]2[C@@]1(OC(C)=O)C[C@@]1(C)[C@H](OC(C)=O)[C@H]3[C@@H](O)[C@@H](C)C[C@]3(O)[C@H](OC(C)=O)[C@@]21C
[1]
  IC50: > 50 µM
[2]
  Activity: Non-Toxic

## CC(=O)O[C@@H]1[C@H]2[C@@H](OC(=O)c3ccccc3)[C@@H](C)C[C@]2(O)[C@H](OC(C)=O)[C@@]2(C)[C@@H]3C[C@@](C)(OC(C)=O)CC(=O)[C@]3(OC(C)=O)C[C@@]12C
[1]
  IC50: 47.5 µM
[2]
  Activity: Non-Toxic

## CC(=O)O[C@H]1C[C@](C)(O)C[C@@H]2[C@@]1(O)C[C@@]1(C)[C@H](OC(C)=O)[C@H]3[C@@H](OC(=O)c4ccccc4)[C@@H](C)C[C@]3(O)[C@H](OC(C)=O)[C@@]21C
[1]
  IC50: > 50 µM
[2]
  Activity: Non-Toxic

## CC(=O)OC[C@@]12C[C@@]3(OC(C)=O)C(=O)C(C)(C)C[C@H]3[C@]1(C)[C@@H](OC(C)=O)[C@@]1(O)C[C@H](C)[C@H](OC(=O)c3ccccc3)[C@@H]1[C@H]2OC(C)=O
[1]
  IC50: > 50 µM
[2]
  Activity: Non-Toxic

## CC(=O)O[C@@H]1[C@H]2[C@@H](OC(=O)c3ccccc3)[C@@H](C)C[C@]2(O)[C@H](OC(C)=O)[C@@]2(C)[C@@H]3C[C@@](C)(OC(C)=O)C[C@H](O)[C@]3(OC(C)=O)C[C@@]12C
[1]
  IC50: > 50 µM
[2]
  Activity: Non-Toxic

## CC(=O)O[C@H]1C[C@](C)(OC(C)=O)C[C@@H]2[C@@]1(OC(C)=O)C[C@@]1(C)[C@H](OC(C)=O)[C@H]3[C@@H](OC(=O)c4ccccc4)[C@@H](C)C[C@]3(O)[C@H](OC(C)=O)[C@@]21C
[1]
  IC50: 37.1 µM
[2]
  Activity: Non-Toxic

## CC(=O)O[C@@H]1[C@H]2[C@@H](OC(=O)c3ccccc3)[C@@H](C)C[C@]2(O)C(=O)[C@@]2(C)[C@@H]3CC(C)(C)C(=O)[C@@H]3C[C@@]12C
[1]
  IC50: 38.3 µM
[2]
  Activity: Non-Toxic

## CC(=O)O[C@@H]1[C@H]2[C@@H](OC(=O)c3ccccc3)[C@@H](C)C[C@]2(O)[C@H](OC(C)=O)[C@@]2(C)[C@@H]3C[C@@](C)(O)CC(=O)[C@]3(OC(C)=O)C[C@@]12C
[1]
  IC50: > 50 µM
[2]
  Activity: Non-Toxic

## CC(=O)O[C@@H]1[C@H]2[C@@H](OC(=O)c3ccccc3)[C@@H](C)C[C@]2(O)[C@H](OC(C)=O)[C@@]2(C)[C@@H]3CC(C)(C)C(=O)[C@]3(O)C[C@@]12C
[1]
  IC50: 43.2 µM
[2]
  Activity: Non-Toxic

## CC(=O)O[C@H]1C[C@](C)(O)C[C@@H]2[C@@]1(OC(C)=O)C[C@@]1(C)[C@H](OC(C)=O)[C@H]3[C@@H](OC(=O)c4ccccc4)[C@@H](C)C[C@]3(O)[C@H](OC(C)=O)[C@@]21C
[1]
  IC50: > 50 µM
[2]
  Activity: Non-Toxic

## CC(=O)O[C@@H]1[C@H]2[C@@H](OC(=O)c3ccccc3)[C@@H](C)C[C@]2(O)[C@H](OC(C)=O)[C@@]2(C)[C@@H]3CC(C)=CC(=O)[C@]3(OC(C)=O)C[C@@]12C
[1]
  IC50: 36.6 µM
[2]
  Activity: Non-Toxic

## CC(=O)OC[C@@]12C[C@@]3(OC(C)=O)C(=O)C=C(C)C[C@H]3[C@]1(C)[C@@H](OC(C)=O)[C@@]1(O)C[C@H](C)[C@H](OC(=O)c3ccccc3)[C@@H]1[C@H]2OC(C)=O
[1]
  IC50: > 50 µM
[2]
  Activity: Non-Toxic

## CC(=O)O[C@H]1C[C@](C)(O)C[C@@H]2[C@@]1(OC(C)=O)C[C@@]1(C)[C@H](OC(C)=O)[C@H]3[C@@H](OC(=O)c4ccccc4)[C@@H](C)[C@@H](OC(C)=O)[C@]3(O)[C@H](OC(C)=O)[C@@]21C
[1]
  IC50: > 50 µM
[2]
  Activity: Non-Toxic

## CC(=O)O[C@@H]1[C@H]2[C@@H](OC(=O)c3ccccc3)[C@@H](C)C[C@]2(O)[C@H](OC(C)=O)[C@@]2(C)[C@@H]3C[C@](C)(O)CC(=O)[C@]3(OC(C)=O)C[C@@]12C
[1]
  IC50: > 50 µM
[2]
  Activity: Non-Toxic

## CC(C)C[C@@H](C=O)NC(=O)[C@H](CC(C)C)NC(=O)[C@H](CC(C)C)NC(=O)OCc1ccccc1 [MG-132] (Cbz-Leu-Leu-Leu-aldehyde)
[1]
  IC50: 0.18 µM
